Experimental data taken from publication PMC4083110 (Molecular & Cellular Proteomics : MCP, 2014).
Entries after “also recorded” stand apart in the source; their conditions may differ. Values belong to the substance of their own block, whether it stands above or below them.

Key:
GRAP2 SH2 domain = GRAP2 SH2 domain (Homo sapiens, UniProt O75791); assay: FP saturation binding; conditions: result in words
In short: (§1)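 Tandem SH2 proteins were kept with their linkers. Synthetic phosphotyrosine peptides were run in automated high-throughput FP saturation binding. Millipolarization was fitted to Pobs = Pmax·[Protein]/(KD+[Protein]) by least squares to give KD per protein/peptide pair.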

GRB2 SH2 domain = GRB2 SH2 domain (Homo sapiens, UniProt P62993); assay: FP saturation binding; conditions: result in words
Sequence of GRB2 SH2 domain (P62993 60-152 limits assumed): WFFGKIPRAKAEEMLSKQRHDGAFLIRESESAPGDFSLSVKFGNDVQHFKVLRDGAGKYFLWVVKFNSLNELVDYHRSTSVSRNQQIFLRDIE
In short: as §1

[1] = test system: c-Src family kinase SH2 domains; assay: FP saturation binding, domain family; parameters: species or system human; conditions: result in words
In short: (§2)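 Multi-SH2 genes were used as tandem proteins that kept the linker residues. Automated high-throughput FP saturation binding was run against 178 synthetic phosphopeptides from RTK, GAB1 and androgen receptor tyrosine sites. Millipolarization readings were fitted to P_obs = Pmax·[Protein]/(K_D+[Protein]) by least squares regression to give K_D.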

[2] = target: PIK3R-derived SH2 domains; assay: FP saturation binding, domain family; parameters: species or system human; conditions: for recruitment of PIK3R (PI3KR) SH2 domains: FP, result in words
In short: as §2

PLCG2 SH2 domains = target: T1, PLCG2 SH2 domains (Homo sapiens, UniProt P16885); assay: FP saturation binding, construct not stated; conditions: result in words
T1 sequence (P16885 532-735 limits assumed): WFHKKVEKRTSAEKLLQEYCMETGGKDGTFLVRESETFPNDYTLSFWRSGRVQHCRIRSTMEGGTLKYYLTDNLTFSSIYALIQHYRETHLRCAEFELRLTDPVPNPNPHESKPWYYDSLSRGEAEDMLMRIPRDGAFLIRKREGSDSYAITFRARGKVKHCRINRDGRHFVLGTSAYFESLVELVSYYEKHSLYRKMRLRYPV
In short: as §2

PLCG1 SH2 domains = target: T2, PLCG1 SH2 domains (Homo sapiens, UniProt P19174); assay: FP saturation binding, construct not stated; conditions: result in words
T2 sequence (P19174 550-756 limits assumed): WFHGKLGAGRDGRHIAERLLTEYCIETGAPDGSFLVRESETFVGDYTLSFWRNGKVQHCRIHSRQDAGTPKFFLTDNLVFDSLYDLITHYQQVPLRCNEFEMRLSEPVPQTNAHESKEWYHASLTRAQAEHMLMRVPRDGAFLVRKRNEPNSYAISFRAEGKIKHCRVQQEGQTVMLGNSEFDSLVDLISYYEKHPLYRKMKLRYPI
In short: as §2

CRK SH2 domain = CRK SH2 domain (Homo sapiens, UniProt P46108); assay: FP saturation binding; conditions: result in words
Sequence of CRK SH2 domain (P46108 13-118 limits assumed): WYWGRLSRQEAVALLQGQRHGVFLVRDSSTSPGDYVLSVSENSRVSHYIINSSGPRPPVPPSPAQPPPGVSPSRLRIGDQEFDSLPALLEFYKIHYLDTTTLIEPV
In short: as §2

[3] = target: T3, SHC1 PTB domain (SHC1.PTB) (Homo sapiens, UniProt P29353); assay: FP saturation binding; conditions: result in words
T3 sequence (P29353 156-339 limits assumed): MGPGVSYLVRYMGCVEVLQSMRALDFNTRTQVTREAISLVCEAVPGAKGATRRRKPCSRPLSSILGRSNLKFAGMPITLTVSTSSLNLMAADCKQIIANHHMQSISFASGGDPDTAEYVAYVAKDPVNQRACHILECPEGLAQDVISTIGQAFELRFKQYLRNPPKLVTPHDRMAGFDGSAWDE
In short: as §2

Shp2/PTPN11 SH2 domain = target: T4, Shp2/PTPN11 SH2 domain (Homo sapiens, UniProt Q06124); assay: FP saturation binding, construct not stated; conditions: result in words
T4 sequence (Q06124 2-593): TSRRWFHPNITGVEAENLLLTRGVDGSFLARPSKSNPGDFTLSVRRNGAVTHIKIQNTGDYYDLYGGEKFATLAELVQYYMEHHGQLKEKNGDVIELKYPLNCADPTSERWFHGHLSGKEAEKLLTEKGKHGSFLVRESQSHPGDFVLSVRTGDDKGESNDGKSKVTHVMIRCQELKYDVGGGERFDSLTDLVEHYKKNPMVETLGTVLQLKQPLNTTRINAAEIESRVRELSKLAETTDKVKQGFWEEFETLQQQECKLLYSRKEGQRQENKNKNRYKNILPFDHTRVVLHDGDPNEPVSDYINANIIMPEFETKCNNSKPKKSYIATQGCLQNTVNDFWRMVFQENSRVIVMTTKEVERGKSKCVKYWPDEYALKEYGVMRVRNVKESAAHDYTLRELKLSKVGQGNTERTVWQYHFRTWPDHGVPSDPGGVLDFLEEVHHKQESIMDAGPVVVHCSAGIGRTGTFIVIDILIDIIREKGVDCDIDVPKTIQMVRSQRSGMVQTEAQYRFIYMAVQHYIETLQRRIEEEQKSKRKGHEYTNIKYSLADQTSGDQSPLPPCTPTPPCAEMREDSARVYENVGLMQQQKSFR
In short: as §2

SHC1 SH2 domain = target: T5, SHC1 SH2 domain (Homo sapiens, UniProt P29353); assay: FP saturation binding; conditions: result in words
T5 sequence (P29353 488-579 limits assumed): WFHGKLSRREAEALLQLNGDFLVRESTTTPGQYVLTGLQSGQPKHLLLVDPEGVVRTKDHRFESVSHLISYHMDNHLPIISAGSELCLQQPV
In short: as §1

SH2D1B SH2 domain = target: T6, SH2D1B SH2 domain (Homo sapiens, UniProt O14796); assay: FP saturation binding; conditions: result in words
T6 sequence (O14796 5-101 limits assumed): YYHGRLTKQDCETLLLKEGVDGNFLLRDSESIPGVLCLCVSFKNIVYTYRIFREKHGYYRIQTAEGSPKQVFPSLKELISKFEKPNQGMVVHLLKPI
In short: as §2

[4] = test system: tensin family SH2 domains; assay: FP saturation binding, domain family; parameters: species or system human; conditions: result in words
In short: as §2

RASA1 SH2 domains = target: T7, RASA1 SH2 domains (Homo sapiens, UniProt P20936); assay: FP saturation binding, construct not stated; conditions: result in words
T7 sequence (P20936 181-441 limits assumed): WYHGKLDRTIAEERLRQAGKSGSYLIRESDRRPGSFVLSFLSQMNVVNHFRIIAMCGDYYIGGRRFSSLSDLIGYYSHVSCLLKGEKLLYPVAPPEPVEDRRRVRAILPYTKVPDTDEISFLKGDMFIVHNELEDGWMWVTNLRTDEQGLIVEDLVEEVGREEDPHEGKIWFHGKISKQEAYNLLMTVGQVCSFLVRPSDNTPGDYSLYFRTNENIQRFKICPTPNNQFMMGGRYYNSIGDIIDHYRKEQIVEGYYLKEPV
In short: as §2

SRC SH2 domain = SRC SH2 domain (Homo sapiens, UniProt P12931); assay: FP saturation binding; conditions: result in words
In short: as §2

[5] = target: PLCG1 (NC tandem domain), PLCG1.NC (Homo sapiens, UniProt P19174); assay: FP saturation binding; conditions: result in words
In short: as §2

[6] = test system: 93 SH2 domains and 2 phosphotyrosine binding (PTB) domains; assay: High throughput FP, whole domain panel; parameters: species or system human; conditions: result in words
In short: as §2

[7] = target: PIK3R3 (C-terminal domain), PIK3R3.C (Homo sapiens, UniProt Q92569); assay: FP saturation binding; conditions: result in words
In short: as §2

Sequence of GRAP2 SH2 domain (O75791 58-149 limits assumed): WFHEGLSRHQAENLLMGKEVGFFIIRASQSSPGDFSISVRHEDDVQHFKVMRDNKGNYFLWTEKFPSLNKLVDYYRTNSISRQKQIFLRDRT

Substance: PIDYXFPPQKTCd [AR Tyr(P)-553]
recruitment of PLCG2 SH2 domains (PLCG2 SH2 domains): recruitment sites
recruitment of PIK3R (PI3KR) SH2 domains [2]: relatively high affinity
recruitment of PLCG1 SH2 domains (PLCG1 SH2 domains): recruitment sites

Substance: QQMIXDSPPSRAd [GAB1 Tyr(P)-242]
recruitment of CRK SH2 domain (CRK SH2 domain): no CRK SH2 domain interactions

Substance: KLKRXAWKRRWFd [GAB1 Tyr(P)-24]
recruitment of CRK SH2 domain (CRK SH2 domain): CRK SH2 domain recruitment
interaction with SHC1 PTB domain [3]: interactions were observed

Substance: ERVDXVVVDQQKd [GAB1 Tyr(P)-689]
recruitment of Shp2/PTPN11 SH2 domain (Shp2/PTPN11 SH2 domain): unable to recruit
recruitment of c-Src family kinase SH2 domains [1]: able to recruit
interaction with SHC1 SH2 domain (SHC1 SH2 domain): interactions were identified
recruitment of SH2D1B SH2 domain (SH2D1B SH2 domain): able to recruit
recruitment of PIK3R (PI3KR) SH2 domains [2]: able to recruit
recruitment of PLCG1 SH2 domains (PLCG1 SH2 domains): able to recruit

Substance: LPPPXQLINVPPd [GAB1 Tyr(P)-162]
interaction with SHC1 SH2 domain (SHC1 SH2 domain): unable to detect

Substance: DRIFXLVADSEEd [GAB1 Tyr(P)-95]
recruitment of CRK SH2 domain (CRK SH2 domain): CRK SH2 domain recruitment
interaction with SHC1 SH2 domain (SHC1 SH2 domain): interactions were identified

Substance: QSRDXYNFPLALd [AR Tyr(P)-362]
recruitment of PLCG2 SH2 domains (PLCG2 SH2 domains): recruitment sites
recruitment of RASA1 SH2 domains (RASA1 SH2 domains): interacted
recruitment of PIK3R (PI3KR) SH2 domains [2]: interacted; also recorded: relatively high affinity
recruitment of PLCG1 SH2 domains (PLCG1 SH2 domains): interacted; also recorded: recruitment sites
interaction with SRC SH2 domain (SRC SH2 domain): interacted

Substance: YSGPXGDMRLETd [AR Tyr(P)-534]
recruitment of PLCG1 (NC tandem domain) [5]: did recruit
recruitment across the SH2 domain panel [6]: interacted with few SH2 domains
recruitment of c-Src family kinase SH2 domains [1]: did not recruit
recruitment of PIK3R3 (C-terminal domain) [7]: did recruit

Second part, the substance after the results:

recruitment of GRAP2 SH2 domain (GRAP2 SH2 domain): detectably recruited
recruitment of GRB2 SH2 domain (GRB2 SH2 domain): detectably recruited
Substance: EAALXKNLLHSKd [c-Kit Tyr(P)-703]

recruitment of c-Src family kinase SH2 domains [1]: recruited
Substance: PAEMXDIMKTCWd [c-Kit Tyr(P)-900]

midpoint dissociation constants ([2]; FP saturation binding, all PIK3R SH2 domains, in words): sub-micromolar
recruitment of PIK3R (PI3KR) SH2 domains [2]: highest affinity
Substance: STNEXMDMKPGVd [c-Kit Tyr(P)-721]

recruitment of CRK SH2 domain (CRK SH2 domain): recruited
recruitment of c-Src family kinase SH2 domains [1]: recruited
Substance: VITEXCCYGDLLd [c-Kit Tyr(P)-672]

recruitment of CRK SH2 domain (CRK SH2 domain): recruited
recruitment of c-Src family kinase SH2 domains [1]: recruited
Substance: EYCCXGDLLNFLd [c-Kit Tyr(P)-675]

recruitment of tensin family SH2 domains [4]: recruited
recruitment of CRK SH2 domain (CRK SH2 domain): recruited
Substance: DVWSXGIFLWELd [c-Kit Tyr(P)-855]

recruitment of Shp2/PTPN11 SH2 domain (Shp2/PTPN11 SH2 domain): recruit
recruitment of PIK3R (PI3KR) SH2 domains [2]: moderate recruitment
Substance: LQPEXCPDPLYEd [c-Met Tyr(P)-1307]
